Experimental data as given in ChEMBL document CHEMBL1157020, “Antihyperglycemic activity of naphthylchalcones” (2010).
Active and inactive are the calls of the source. The rule behind the calls is not given here.

Legend:
Rattus norvegicus [1] = test: Antidiabetic activity in hyperglycemic normal Wistar rat assessed as reduction of serum glucose level at 10 mg/kg, po up to 180 mins by glucose oxidase method; type: functional, organism-based; parameters: dose 10 mg/kg
Method in brief: (§1)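 Male Wistar rats (180–210 g), fasted 16 h, given glucose 4 g/kg (8.9 M) plus compound 10 mg/kg in corn oil by oral gavage (0.5 mL); vehicle-treated and glucose-only controls. Tail-vein blood centrifuged, serum glucose by glucose oxidase before and at 15, 30, 60, 180 min. Lowering expressed versus hyperglycemic control; mean ± S.E.M., n = 8.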

Rattus norvegicus [2] = test: Antidiabetic activity in hyperglycemic normal Wistar rat assessed as reduction of serum glucose level at 10 mg/kg, po after 60 mins by glucose oxidase method relative to control; type: functional; parameters: scale not given: the % may be the effect or the level left; method in brief: as §1
Rattus norvegicus [3] = test: Antidiabetic activity in hyperglycemic normal Wistar rat assessed as potentiation of glucose-induced serum insulin level at 10 mg/kg, po after 60 mins by ELISA relative control; type: functional
Method in brief: (§2)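 Male Wistar rats (180–210 g), fasted 16 h, orally loaded with glucose 4 g/kg plus compound 10 mg/kg in corn oil by gavage; euglycemic and hyperglycemic control groups. Serum insulin by rat insulin ELISA (range 0.2–10 ng/mL; intra/inter-assay CV 3.22/6.95), absorbance 450 nm against standard curve. Increase versus hyperglycemic control at matched times; mean ± SEM, n = 8.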

Rattus norvegicus [4] = test: Antidiabetic activity in hyperglycemic normal Wistar rat assessed as reduction of serum glucose level at 10 mg/kg, po after 15 mins by glucose oxidase method relative to control; type: functional; parameters: scale not given: the % may be the effect or the level left; method in brief: as §1
Rattus norvegicus [5] = test: Antidiabetic activity in hyperglycemic normal Wistar rat assessed as potentiation of glucose-induced serum insulin level at 10 mg/kg, po by ELISA relative control; type: functional, organism-based; parameters: dose 10 mg/kg; method in brief: as §2
Rattus norvegicus [6] = test: Antidiabetic activity in hyperglycemic normal Wistar rat assessed as reduction of serum glucose level at 10 mg/kg, po after 30 mins by glucose oxidase method relative to control; type: functional; parameters: scale not given: the % may be the effect or the level left; method in brief: as §1
Rattus norvegicus [7] = test: Antidiabetic activity in hyperglycemic normal Wistar rat assessed as potentiation of glucose-induced serum insulin level at 10 mg/kg, po after 30 mins by ELISA relative control; type: functional; method in brief: as §2

For `O=C(/C=C/c1ccc2ccccc2c1)c1ccccc1[N+](=O)[O-]`, the Activity (Rattus norvegicus [1]) was “inactive”.

In the case of `O=C(/C=C/c1ccc2ccccc2c1)c1ccc([N+](=O)[O-])cc1`, the Activity (Rattus norvegicus [2]) is reported as 19%, the Activity (Rattus norvegicus [3]) is reported as 104% and the Activity (Rattus norvegicus [4]) is reported as 22%. For the same compound, the Activity (Rattus norvegicus [5]) was “Dose-dependent effect”, the Activity (Rattus norvegicus [6]) was 25% and the Activity (Rattus norvegicus [7]) was 27%.

In the case of `O=C(/C=C/c1ccc([N+](=O)[O-])cc1)c1ccc2ccccc2c1`, the Activity (Rattus norvegicus [1]) is reported as “inactive”.

In the case of `O=C(/C=C/c1cccc2ccccc12)c1cccc([N+](=O)[O-])c1`, the Activity (Rattus norvegicus [4]) is reported as 18% and the Activity (Rattus norvegicus [6]) is reported as 32%.

In the case of `O=C(/C=C/c1cccc([N+](=O)[O-])c1)c1ccc2ccccc2c1`, the Activity (Rattus norvegicus [3]) is reported as 88%, the Activity (Rattus norvegicus [5]) is reported as “Dose-dependent effect” and the Activity (Rattus norvegicus [1]) is reported as “Active”. It also gave an Activity (Rattus norvegicus [7]) of 48%.

`O=C(/C=C/c1ccc2ccccc2c1)c1cccc([N+](=O)[O-])c1` gave an Activity (Rattus norvegicus [2]) of 14%, an Activity (Rattus norvegicus [4]) of 24% and an Activity (Rattus norvegicus [6]) of 25%.

With `O=C(/C=C/c1ccc2ccccc2c1)c1ccccc1` the Activity (Rattus norvegicus [1]) was “inactive”.

With `O=C(/C=C/c1cccc2ccccc12)c1ccc([N+](=O)[O-])cc1` the Activity (Rattus norvegicus [4]) was 17% and the Activity (Rattus norvegicus [6]) was 21%.

With `O=C(/C=C/c1ccc2ccccc2c1)c1ccc2ccccc2c1` the Activity (Rattus norvegicus [1]) was “inactive”.
